Source: PubChem (Johns Hopkins Ion Channel Center)
Sampled rows, rich in hits. Any-hit rate of the full collection: about 3.7%.
KCNQ1 block = inhibitors of human KCNQ1 channel, primary screen, cell-based, thallium flux, high-throughput; Potassium voltage-gated channel subfamily KQT member 1 (Homo sapiens), P51787; CHO-K1 KCNQ1, FluxOR thallium flux fluorescence; hits give high values; B-score at 10 µM; 1.3% of 310,000 active; AID 2642, 2010;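 active = compounds whose thallium flux B-score, printed positive for inhibition, exceeds three library SD while starting fluorescence stays within three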;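 note: channel opened by potassium depolarization with thallium stimulus after 20 min compound exposure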
Target sequence (P51787 whole entry, looked up): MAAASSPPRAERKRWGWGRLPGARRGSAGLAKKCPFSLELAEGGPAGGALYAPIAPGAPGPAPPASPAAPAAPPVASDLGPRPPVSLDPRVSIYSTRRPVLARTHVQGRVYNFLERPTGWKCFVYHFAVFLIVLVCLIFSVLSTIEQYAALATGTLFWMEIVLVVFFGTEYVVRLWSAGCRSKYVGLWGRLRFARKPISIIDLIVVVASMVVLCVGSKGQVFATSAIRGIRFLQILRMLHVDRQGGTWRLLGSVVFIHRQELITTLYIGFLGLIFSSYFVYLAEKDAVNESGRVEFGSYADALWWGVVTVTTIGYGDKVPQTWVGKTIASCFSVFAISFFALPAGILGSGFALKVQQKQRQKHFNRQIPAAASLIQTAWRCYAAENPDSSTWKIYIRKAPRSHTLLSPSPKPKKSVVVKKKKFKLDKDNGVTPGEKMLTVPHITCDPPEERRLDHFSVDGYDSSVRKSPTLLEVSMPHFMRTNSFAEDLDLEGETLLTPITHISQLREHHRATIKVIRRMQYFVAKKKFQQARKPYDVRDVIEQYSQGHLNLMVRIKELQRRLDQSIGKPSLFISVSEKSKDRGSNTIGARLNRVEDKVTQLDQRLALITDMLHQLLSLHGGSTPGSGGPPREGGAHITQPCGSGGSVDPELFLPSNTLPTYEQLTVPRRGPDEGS
hERG rescue = hERG rescue from dofetilide block, primary screen, cell-based, CHO-hERG, FluxOR thallium flux, dofetilide IC70. Voltage-gated inwardly rectifying potassium channel KCNH2 (Homo sapiens), Q12809. 0.51% of 310,000 active. dofetilide IC70 present. activation (rescue from dofetilide block), less the hit threshold, % at 10 µM;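 active = activation above the mean of controls blocked by dofetilide plus 5 SD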;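 note: thallium influx through hERG after potassium depolarization seen as dye fluorescence rise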
Kir21 block = inhibitors of mouse Kir2.1 inward-rectifier potassium channel; Inward rectifier potassium channel 2 (Mus musculus), P35561; HEK293-Kir2.1, FluxOR thallium flux fluorescence; hits give low values; B-score at 10 µM; 0.85% of 310,000 active;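 active = fluorescence ratio B-score at or below minus 3 SD of library scores, with starting-brightness B-score within 2 SD, cut at about -4.2 in these data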;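 note: channel flux triggered by added potassium and thallium sulfate stimulus; B-score of peak minus minimum fluorescence over baseline after thallium stimulus; more negative B-score means stronger Kir2.1 block with less thallium influx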
KCNK9 block = KCNK9 potassium channel inhibitors, primary screen, HEK293 cells, thallium flux; B-score at 10 µM; Potassium channel subfamily K member 9 (Homo sapiens), Q9NPC2; 1.2% of 310,000 active; FluxOR thallium flux fluorescence; hits give low values;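 active = ratio B-score over 3 SD below the library mean, with starting fluorescence within 5 SD of its mean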;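 note: negative B-score means less thallium flux so channel inhibition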
KCNK3 inh = human KCNK3 channel inhibitors, primary screen, CHO cells, FluxOR thallium flux, B-score. Potassium channel subfamily K member 3 (Homo sapiens), O14649. FluxOR fluorescence; hits give low values. B-score at 10 µM. 0.84% of 340,000 active;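 active = B-score under library mean minus 4 SD, starting fluorescence ratio at most library mean plus 5 SD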;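 note: more negative B-score means stronger inhibition of thallium flux through KCNK3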
KCNQ1 act = potentiators or activators of KCNQ1 channel, primary screen, cell-based, thallium flux, high-throughput; Potassium voltage-gated channel subfamily KQT member 1 (Homo sapiens), P51787; CHO-K1 KCNQ1, thallium flux FluxOR fluorescence; hits give high values; B-score at 10 µM; 0.35% of 310,000 active; AID 2648, 2010;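 active = fluorescence ratio B-score, a plate-corrected score, at least three library SD, with initial intensity B-score within 5 SD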
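Assay system: CHO-K1 cells stably expressing KCNQ1. Medium: assay buffer for compound exposure, DMSO matched across wells. Timing: 37 °C overnight plating, 90-min dark dye load, 20-min compound pretreatment. Signal: kinetic FluxOR fluorescence, 10 s baseline plus 110 s post-stimulus.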
KCNQ1 inh valid = KCNQ1 potassium channel inhibitors, confirmation, cell-based, Tl flux, duplicate | shares compounds with KCNQ1 block | AID 588353, 2011 | 93% of 1,600 active | inhibition, % at 10 µM | KCNQ1 cell line, FluxOR thallium flux fluorescence;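 active = primary screen active, with duplicate mean exceeding buffer control mean plus 3 SD of buffer wells, cut at about 28% in these data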
CHO KCNQ1 ctr = thallium flux effects in parental CHO cells, counter-screen for KCNQ1 inhibitor project, cell-based, Tl flux | shares compounds with KCNQ1 block | parental CHO-K1, FluxOR thallium flux fluorescence ratio; hits give low values; zero means no signal rise above baseline | fluorescence ratio (Tl flux) at 10 µM | 21% of 1,600 active;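 active = mean of duplicate thallium-flux fluorescence ratios in parental host cells more than 5 SD below the buffer control mean, cut at about 0.38 in these data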;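 note: ratio is peak minus minimum fluorescence divided by baseline fluorescence; actives read low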
KCNQ1 APC inh = KCNQ1 channel inhibitors, confirmation, orthogonal assay, cell-based, automated electrophysiology. AID 624120, 2012. calls only at 10 µM. shares compounds with KCNQ1 block. KCNQ1-CHO cells, automated patch clamp current. 20% of 490 active;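 active = KCNQ1 current drop exceeding 3 SD of negative control wells, seen in both duplicate runs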;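 note: steady state current during a 2 s step from -80 to +40 mV; negative values mean current inhibition and positive values mean potentiation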
KCNQ2 spec = KCNQ2 channel inhibition, selectivity assay for KCNQ1 inhibitor project, cell-based; inhibition, % at 10 µM; shares compounds with KCNQ1 block; 71% of 1,600 active; KCNQ2 cells, FluxOR thallium flux fluorescence;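 active = mean percent inhibition of the KCNQ2 thallium signal more than 5 SD above the buffer-only control wells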;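 note: KCNQ2 expressed in CHO cells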
KCNQ1-KCNE1 inh = KCNQ1/KCNE1 channel inhibition, selectivity assay for KCNQ1 inhibitor project, CHO-K1 cells, thallium flux, FluxOR; 77% of 1,600 active; AID 652147, 2013; FluxOR thallium flux fluorescence; shares compounds with KCNQ1 block; inhibition, % at 10 µM;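 active = mean percent inhibition of duplicate wells above the buffer-only control mean plus 3 SD of those controls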
Large screens that a line does not name were inactive (follow-up assays come after a bar, where shown).

CCN(C(=O)CSc1n[nH]c(-c2ccc(OC)cc2)n1)c1c(N)n(Cc2ccccc2)c(=O)[nH]c1=O	none (no result: KCNQ1 block, hERG rescue, Kir21 block, KCNK9 block, KCNQ1 act)
CCOc1ccc2nc(NC3=NC(C)(C)C=C(C)N3)nc(C)c2c1	KCNQ1 block 10 | KCNQ1 inh valid 88 | CHO KCNQ1 ctr inactive | KCNQ2 spec inactive | KCNQ1-KCNE1 inh 92%
O=C(Cn1cnc2ccccc21)Nc1ccc(SC(F)F)cc1	KCNQ1 block 7 | KCNQ1 inh valid 115 | CHO KCNQ1 ctr inactive | KCNQ1 APC inh active | KCNQ2 spec 71% | KCNQ1-KCNE1 inh 58%
O=C(Nc1ccccc1N1CCOCC1)c1ccccc1NS(=O)(=O)c1ccc(F)c(F)c1	KCNQ1 block 7 | KCNQ1 inh valid 59 | CHO KCNQ1 ctr inactive | KCNQ2 spec 74% | KCNQ1-KCNE1 inh inactive
CCOC(=O)CSC1=C(C#N)C(c2ccco2)C(C(=O)Nc2cccc(C(F)(F)F)c2)=C(C)N1 (stereo unspecified)	KCNQ1 block 8 | KCNQ1 inh valid 145 | CHO KCNQ1 ctr inactive | KCNQ1 APC inh inactive | KCNQ2 spec 125% | KCNQ1-KCNE1 inh active
CC(NC(=S)Nc1ccc(F)cc1)c1ccccc1 (stereo unspecified)	none
COC(=O)c1ccc(C(NC(=O)OCc2ccccc2)/C(C)=C/[C@@H](C)C(=O)NCc2ccc(-c3ccccc3)cc2)cc1 (stereo partly specified)	none
Cc1ccc(NC(=O)CSc2nc(=O)n(Cc3ccncc3)c3c2CCC3)c(C)c1	none
Cc1cc(Cl)ccc1NC(=S)NCCc1ccc(Cl)cc1	KCNQ1 block 14 | KCNQ1 inh valid 69.5 | CHO KCNQ1 ctr inactive | KCNQ2 spec 78.7% | KCNQ1-KCNE1 inh 103.0%
O=C(Nc1ccc(F)cc1)c1cc(S(=O)(=O)Nc2ccc(F)cc2)cs1	KCNQ1 block 7 | KCNQ1 inh valid 66 | CHO KCNQ1 ctr inactive | KCNQ2 spec 62% | KCNQ1-KCNE1 inh inactive
CCOC(=O)c1oc2ccc(S(=O)(=O)n3nc(-c4cc(OC)c(OC)c(OC)c4)cc3N)cc2c1C	KCNQ1 block 7 | KCNQ1 inh valid 62.5 | CHO KCNQ1 ctr inactive | KCNQ2 spec 71.0% | KCNQ1-KCNE1 inh 109.5%
Cc1cc(O)ccc1NC(=O)Cc1cccc2ccccc12	none (no result: KCNQ1 block, hERG rescue, Kir21 block, KCNK9 block, KCNQ1 act)
O=C1CSc2ccc(C(=O)Nc3cccc(S(=O)(=O)Nc4ccc(Br)cc4)c3)cc2N1	KCNQ1 block 10 | KCNQ1 inh valid 138 | CHO KCNQ1 ctr 0.33 | KCNQ2 spec 101% | KCNQ1-KCNE1 inh 188%
CCOc1ccc(C(=O)CCC(=O)Nc2cccc(S(=O)(=O)N3CCCCC3)c2)cc1	none (no result: KCNQ1 block, hERG rescue, Kir21 block, KCNK9 block, KCNQ1 act)
Cc1cc(N2CCC(C)CC2)nc(NCc2ccccc2)n1	KCNQ1 block 7, Kir21 block -13 | KCNQ1 inh valid 46 | CHO KCNQ1 ctr inactive | KCNQ2 spec inactive | KCNQ1-KCNE1 inh inactive
Cc1ccccc1-c1cc(C(=O)NCc2ccco2)n(CC2CC(c3cccnc3)=NO2)n1 (stereo unspecified)	none (no result: KCNQ1 block, hERG rescue, Kir21 block, KCNK9 block, KCNQ1 act)
CCCCNc1cc(C)nc(NCc2ccccc2)n1	KCNQ1 block 10, Kir21 block -12 | KCNQ1 inh valid 96 | CHO KCNQ1 ctr inactive | KCNQ1 APC inh active | KCNQ2 spec inactive | KCNQ1-KCNE1 inh 77%
COc1cc(NC(=O)c2ccnnc2)cc(C(=O)Nc2cccc(C(F)(F)F)c2)c1	KCNQ1 block 9 | KCNQ1 inh valid 91.5 | CHO KCNQ1 ctr inactive | KCNQ2 spec 110.7% | KCNQ1-KCNE1 inh 117.0%
CN1CCN(c2ccc(S(=O)(=O)N3CCOCC3)cc2NC(=O)Cc2ccccc2F)CC1	none (no result: KCNQ1 block, hERG rescue, Kir21 block, KCNK9 block, KCNQ1 act)
CCC1CCCCN1C(=O)c1cc(COc2ccc3ncccc3c2)on1 (stereo unspecified)	KCNQ1 block 12, KCNK3 inh -8.97 | KCNQ1 inh valid 123.5 | CHO KCNQ1 ctr inactive | KCNQ2 spec 86.3% | KCNQ1-KCNE1 inh 112.5%
Cc1ccc(S(=O)(=O)Nc2ccccc2CNc2ccc(Br)cn2)cc1	KCNQ1 block 7, KCNK9 block -7.56 | KCNQ1 inh valid 109.0 | CHO KCNQ1 ctr 0.373 | KCNQ2 spec 103.0% | KCNQ1-KCNE1 inh 151.5%
O=c1c2c3c(sc2n(CCN2CCCC2)c(=O)n1Cc1ccco1)CCCCC3	none
Oc1ccccc1N=Nc1ccccc1O	KCNQ1 block 13 | KCNQ1 inh valid 61.5 | CHO KCNQ1 ctr inactive | KCNQ2 spec inactive | KCNQ1-KCNE1 inh inactive
CCOC(=O)[C@H]1[C@H]2COc3ccc(Br)cc3[C@H]2N2C(=O)CN(Cc3ccc(C)cc3)C(=O)[C@@]12C	none (no result: KCNQ1 block, hERG rescue, Kir21 block, KCNK9 block, KCNQ1 act)
CCOC(=O)c1ccc(N2CCN(c3ccccc3F)CC2)c(NC(=O)Nc2ccccc2)c1	KCNQ1 block 6 | KCNQ1 inh valid 118 | CHO KCNQ1 ctr 0.36 | KCNQ2 spec 118% | KCNQ1-KCNE1 inh 138%
COc1c(C)cc(C(=O)C2CCCN(S(=O)(=O)N(C)C)C2)cc1C (stereo unspecified)	none
CC1CCCN(S(=O)(=O)c2ccc3[nH]c4c(c3c2)CCCC4)C1 (stereo unspecified)	KCNQ1 block 12 | KCNQ1 inh valid 104 | CHO KCNQ1 ctr inactive | KCNQ1 APC inh inactive | KCNQ2 spec 99% | KCNQ1-KCNE1 inh 130%
Cc1onc(-c2ccccc2Cl)c1C(O)c1ccc(F)cc1 (stereo unspecified)	none
O=C(NCc1ccco1)c1ccccc1Nc1ccc(F)cc1	KCNQ1 block 7 | KCNQ1 inh valid 105.0 | CHO KCNQ1 ctr inactive | KCNQ1 APC inh active | KCNQ2 spec 62.7% | KCNQ1-KCNE1 inh 91.0%
Cc1nc(-c2ccc(S(=O)(=O)N3CCN(c4ccccc4)CC3)cc2)co1	none
CCN(CC)C(=O)c1ccc(COc2ccc(Cl)c(C)c2)o1	KCNQ1 block 11 | KCNQ1 inh valid 114.5 | CHO KCNQ1 ctr inactive | KCNQ1 APC inh inactive | KCNQ2 spec 129.7% | KCNQ1-KCNE1 inh 109.0%
